This passage reports EDmin, IC50 and ED results from ChEMBL document CHEMBL1124378, “Synthesis and pharmacological evaluation of a series of 4-piperazinylpyrazolo[3,4-b]- and -[4,3-b][1,5]benzodiazepines as potential anxiolytics” (J Med Chem, 1989).

Structures are written as SMILES.

The subject of experiment [1] is Mus musculus. Kind of experiment: Dose below which no catalepsy was observed at any time period (following p.o. dosing). The experiment is classed as functional. The method in brief: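 CFW mice (21-23 g), three per group, dosed orally in water or 0.5% carboxymethylcellulose. Checked at 0.25, 2.5 and 5.0 h for holding one hind limb on a 2-cm rubber bung and staying on a vertical grid, judged against a control by a trained observer.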

Experiment [2] deals with Mus musculus. As to the kind of experiment: Compound administered perorally was evaluated for the hypothermia (rectal temperature) in mice. The class given is functional. The gist of the method: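 Groups of three CFW mice (21-23 g) received oral compound in water or 0.5% carboxymethylcellulose. Rectal temperature was taken at 0.25, 2.5 and 5.0 h. Mean change from the group's initial mean was summed over the three times. Hypothermia scored if the summed reduction was >4 °C.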

Experiment [3] addresses Muscarinic acetylcholine receptor. Kind of experiment: Compound was evaluated for the inhibition of [3H]QNB binding to Muscarinic acetylcholine receptor from male Olac rat brain.
The subject of experiment [4] is Rattus norvegicus. Kind of experiment: Rotarod response in rat to assess muscular incoordination (following p.o. dosing). The class given is functional. The gist of the method:
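Male Olac-Wistar rats (140-150 g), five per group, fed ad libitum, dosed orally. Tested 1 and 2 h later on a horizontal rod (2 rpm, 32 mm diameter), maximum 30 s. Mean time compared with vehicle controls by Mann-Whitney U test, significant at p < 0.05.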
(In general: In the rotarod test animals must keep their balance on a rotating rod.)

The subject of experiment [5] is Rattus norvegicus. As to the kind of experiment: Compound administered perorally was evaluated for the conditioned avoidance response in rats. The experiment is classed as functional. The gist of the method:
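Olac-Wistar rats (120-130 g) trained to cross a shuttle box on a 5-s buzzer, with mild shock if no response within 1 s after it ends. Only high-responders used. Groups of five were dosed orally in water or 0.5% carboxymethylcellulose 1 h 50 min before testing. After 10-min habituation they were tested 20 min. Blockade = shocks as % of stimuli presented.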

The target of experiment [6] is D(2) dopamine receptor (Bos taurus) (UniProt P20288). As to the kind of experiment: Inhibition of [3H]spiperone binding to Dopamine receptor D2 from calf caudate.
Experiment [7] has as its target Muscarinic acetylcholine receptor. Kind of experiment: Inhibition of [3H]QNB binding to muscarinic cholinergic receptor from male Olac rat brain.
The target in experiment [8] is D(2) dopamine receptor (Bos taurus) (UniProt P20288). Kind of experiment: Inhibition of [3H]spiperone binding to dopamine receptor D2 from calf caudate.

For the compound `CCn1cc2c(n1)Nc1cc(Cl)c(Cl)cc1N=C2N1CCN(C)CC1`, the EDmin in experiment [1] worked out at 200 mg/kg; in experiment [2], 50 mg/kg. Besides, the IC50 (usually the concentration that inhibits the measured activity by half) is > 1 µM in experiment [3] and 3.8 µM in experiment [6]. The ED in experiment [4] was 20 mg/kg; in experiment [5], >20 mg/kg.

Consider `CN1CCN(C2=Nc3cc(I)ccc3Nc3nn(C)cc32)CC1`, for which the EDmin in experiment [1] and in experiment [2] was 50 mg/kg in each case. The ED in experiment [4] was 25 mg/kg; in experiment [5], >20 mg/kg. Besides, the IC50 in experiment [6] was > 1 µM.

With `CN1CCN(C2=Nc3cc(S(C)(=O)=O)ccc3Nc3nn(C)cc32)CC1`, the EDmin in experiment [1] and in experiment [2] was >200 mg/kg throughout. Besides, the IC50 in experiment [3] is > 100 µM; in experiment [6], > 10 µM. Also, the ED in experiment [4] is >50 mg/kg.

With `Cc1c2c(nn1C)C(N1CCN(C)CC1)=Nc1cc(F)ccc1N2`, the IC50 in experiment [6] was > 10 µM.

On to `Cn1cc2c(n1)Nc1ccc(Cl)cc1N=C2N`, for which the EDmin was >25 mg/kg in experiment [1] and 25 mg/kg in experiment [2]. In addition, the figures for the IC50 in experiment [3] and in experiment [6] were > 100 µM and > 10 µM, respectively. Also, the ED in experiment [4] is >50 mg/kg; in experiment [5] it was >25 mg/kg.

On to `Cn1cc2c(n1)Nc1ccc(F)cc1N=C2N1CCN(Cc2ccccc2)CC1`, for which the EDmin in experiment [1] is >200 mg/kg; in experiment [2], 50 mg/kg. The figures for the IC50 in experiment [3] and in experiment [6] were > 100 µM and 2.7 µM, respectively. Moreover, the results for the ED in experiment [4] and in experiment [5] were 50 mg/kg and >50 mg/kg, respectively.

Consider `CN1CCN(C2=Nc3cc(C(=O)c4ccccc4)ccc3Nc3nn(C)cc32)CC1`, for which the EDmin in experiment [1] and in experiment [2] was >400 mg/kg throughout. Besides, the IC50 in experiment [3] is > 1 µM; in experiment [6] it was > 10 µM. The ED in experiment [4] and in experiment [5] was >50 mg/kg throughout.

As for `Cn1cc2c(n1)Nc1ccc(F)cc1N=C2N1CCN(CC2CC2)CC1`, the EDmin in experiment [1] turned out to be 100 mg/kg; in experiment [2], 50 mg/kg. Also, the IC50 is > 10 µM in experiment [3] and 0.9 µM in experiment [6]. Further, the figures for the ED in experiment [4] and in experiment [5] were 30 mg/kg and >15 mg/kg, respectively.

Regarding `CN1CCN(C2=Nc3cc(Cl)ccc3Nc3nn(C4CCCC4)cc32)CC1`, the EDmin was >400 mg/kg in experiment [1] and 50 mg/kg in experiment [2]. The results for the IC50 in experiment [7] and in experiment [8] were > 10 µM and 0.14 µM, respectively. The values for the ED in experiment [4] and in experiment [5] were >50 mg/kg and 50 mg/kg, respectively.

`CN1CCN(C2=Nc3ccc(Cl)cc3Nc3nn(C)cc32)CC1`: the EDmin in experiment [1] is >400 mg/kg; in experiment [2] it was 100 mg/kg. The concentration for half-maximal inhibition (IC50) in experiment [3] was > 100 µM; in experiment [6] it was > 10 µM. Also, the ED in experiment [4] and in experiment [5] was >50 mg/kg each time.

With `CN1CCN(C2=Nc3cc(F)ccc3Nc3nn(C)c(-c4ccccc4)c32)CC1`, the EDmin in experiment [1] was >400 mg/kg; in experiment [2] it was 200 mg/kg. The figures for the concentration for half-maximal inhibition (IC50) in experiment [7] and in experiment [8] were > 100 µM and 2.1 µM, respectively. Also, the ED in experiment [4] and in experiment [5] was >50 mg/kg throughout.

Regarding `Cn1cc2c(n1)Nc1ccc(F)cc1N=C2N1CC[N+](C)([O-])CC1`, the EDmin in experiment [1] came out at 100 mg/kg; in experiment [2] it was 50 mg/kg. Further, the 50% inhibitory concentration (IC50) is > 1 µM in experiment [7] and > 10 µM in experiment [8]. Further, the ED in experiment [4] and in experiment [5] was >50 mg/kg each time.

As to `CC(C)Cn1cc2c(n1)Nc1ccc(Cl)cc1N=C2N1CCN(C)CC1`, the results for the EDmin in experiment [1] and in experiment [2] were 200 mg/kg and 50 mg/kg, respectively. For the same compound, the IC50 in experiment [7] was > 10 µM; in experiment [8], 3.3 µM. In addition, the ED in experiment [4] and in experiment [5] was >50 mg/kg throughout.

As to `Cn1cc2c(n1)Nc1ccc(F)cc1N=C2N1CCOCC1`, the EDmin in experiment [1] is >400 mg/kg; in experiment [2], 200 mg/kg. For the same compound, the 50% inhibitory concentration (IC50) in experiment [3] and in experiment [6] was > 100 µM throughout. For the same compound, the ED in experiment [4] and in experiment [5] was >50 mg/kg each time.

Regarding `Cn1cc2c(n1)Nc1ccc(F)cc1N=C2N1CCCCC1`, the EDmin in experiment [1] is >400 mg/kg; in experiment [2], 400 mg/kg. In addition, the IC50 in experiment [3] and in experiment [6] was > 10 µM in each case. Also, the ED in experiment [4] is >50 mg/kg; in experiment [5] it was 50 mg/kg.

Turning to `CN1CCN(C2=Nc3cc(C(F)(F)F)ccc3Nc3nn(C)cc32)CC1`, the values for the EDmin in experiment [1] and in experiment [2] were 200 mg/kg and 50 mg/kg, respectively. Besides, the IC50 is > 10 µM in experiment [3] and 1.6 µM in experiment [6]. In addition, the ED in experiment [4] is >30 mg/kg; in experiment [5], 25 mg/kg.

On to `CN(C)CCNC1=Nc2cc(F)ccc2Nc2nn(C)cc21`, for which the EDmin in experiment [1] and in experiment [2] was >400 mg/kg in each case. The figures for the IC50 in experiment [3] and in experiment [6] were 6.1 µM and > 10 µM, respectively. The ED in experiment [4] and in experiment [5] was >50 mg/kg throughout.

For `CN1CCN(C2=Nc3c(Cl)cccc3Nc3nn(C)cc32)CC1`, the EDmin in experiment [1] was >400 mg/kg; in experiment [2] it was 25 mg/kg. Further, the IC50 in experiment [3] is > 100 µM; in experiment [6], 0.86 µM. The ED in experiment [4] and in experiment [5] was >50 mg/kg in each case.

Take `Cn1cc2c(n1)Nc1ccc(F)cc1N=C2N1CCN(CCO)CC1`: the EDmin in experiment [1] and in experiment [2] was >200 mg/kg in each case. Also, the 50% inhibitory concentration (IC50) in experiment [3] was > 100 µM; in experiment [6], 5.1 µM. Also, the ED in experiment [4] and in experiment [5] was >50 mg/kg throughout.

With `Cc1nn(C)c2c1Nc1ccc(F)cc1N=C2N1CCN(C)CC1`, the EDmin in experiment [1] and in experiment [2] was >200 mg/kg throughout. For the same compound, the results for the IC50 in experiment [3] and in experiment [6] were > 100 µM and > 10 µM, respectively. Moreover, the ED in experiment [4] and in experiment [5] was >50 mg/kg each time.

As to `CN1CCN(C2=Nc3cc(F)ccc3Nc3nn(-c4ccccc4)cc32)CC1`, the EDmin in experiment [1] and in experiment [2] was >200 mg/kg in each case. Besides, the results for the IC50 in experiment [7] and in experiment [6] were > 10 µM and 2.6 µM, respectively. In addition, the ED in experiment [4] was >50 mg/kg; in experiment [5], 50 mg/kg.

`CN1CCN(C2=Nc3cccc(Cl)c3Nc3nn(C)cc32)CC1`: the EDmin in experiment [1] and in experiment [2] was 184 mg/kg throughout. In addition, the IC50 is > 100 µM in experiment [3] and 4.7 µM in experiment [6]. The ED in experiment [4] and in experiment [5] was >50 mg/kg throughout.

As to `CCOC(=O)N1CCN(C2=Nc3cc(F)ccc3Nc3nn(C)cc32)CC1`, the EDmin in experiment [1] and in experiment [2] was >200 mg/kg throughout. Besides, the figures for the IC50 in experiment [3] and in experiment [6] were > 100 µM and > 10 µM, respectively. For the same compound, the ED in experiment [4] and in experiment [5] was >50 mg/kg throughout.
